Compound activity from PubChem BioAssay.
Only some compounds are listed: those with a hit (about 1.5% of all), similar ones and a draw of the others.
ABCG2 block – human ABCG2 inhibition, ABCB1 as counter-screen | hit rate 0.1% among 190,000 | Q9UNQ0 | inhibition, % at 6.6 µM | IgMXP3 cells, JC-1 efflux, flow cytometry | AID 1325;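 active means inhibition above 80%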
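Read-out basis: Efflux inhibition in percent versus controls | Test system: ABCG2 IgMXP3 and barcoded ABCB1 CCRF-Adr cell mix | Quantity: 3 million cells/mL in well | Schedule: 10 min at 25 °C | Control set: Nicardipine as high control, DMSO as low control | Reagent: JC-1 as fluorescent efflux pump substrate | Signal: Flow cytometry of retained JC-1 fluorescence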
ABCB1 block – inhibitors of human ABCB1 transporter, ABCG2 counter-screen. hit rate 0.067% among 190,000. AID 1326. inhibition, % at 6.6 µM. CCRF-Adr cells, JC-1 efflux, flow cytometry. P08183; in the data active means inhibition above about 40%;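 further: higher value means more JC-1 retained so stronger ABCB1 efflux block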
RBBP9 inh – blocks human serine hydrolase RBBP9 | hit rate 0.2% among 220,000 | recombinant RBBP9, FP-Rh probe fluorescence polarization | O75884 | inhibition, % at 7.94 µM;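 active means inhibition above the campaign mean of all tested compounds plus 3 SD, cut at about 14% in these data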
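System: RBBP9 protein / Quantity: 2.5 µM RBBP9 dispensing solution, before mixing / Also added: Serine-hydrolase probe FP-Rh, 375 nM pre-mixing / Dosing: 7.94 µM single dose, 0.794% DMSO / Timing: enzyme-compound preincubation 30 min, then probe labeling 45 min, 25 °C / Signal: FP readout at 525/598 nm / Controls: DMSO-treated enzyme wells and wells lacking RBBP9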
EP2 mod – EP2 receptor (human) modulation | AID 940 | hit rate 0.83% among 260,000 | induction, % at 25 µM | EP2-expressing cells, cAMP HTRF FRET, PGE2 co-stimulation | P43116;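 active means compounds whose cAMP rise, as percent of the full-agonist control response, exceeds 60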;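 further: rat C6 glioma line stably carrying human EP2 under a CMV promoter; the protocol text gives 20 µM as final concentration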
Target sequence (P43116 whole entry, looked up): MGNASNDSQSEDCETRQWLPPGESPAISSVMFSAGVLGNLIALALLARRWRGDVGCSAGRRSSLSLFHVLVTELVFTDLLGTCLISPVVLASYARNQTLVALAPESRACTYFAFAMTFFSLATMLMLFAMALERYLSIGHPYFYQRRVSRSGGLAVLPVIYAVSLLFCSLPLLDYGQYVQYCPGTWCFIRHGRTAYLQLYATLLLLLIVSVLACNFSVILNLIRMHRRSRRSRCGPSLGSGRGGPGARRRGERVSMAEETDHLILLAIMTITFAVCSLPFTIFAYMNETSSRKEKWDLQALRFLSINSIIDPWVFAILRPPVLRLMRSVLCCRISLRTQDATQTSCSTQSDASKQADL
EP2 antag – inhibitors of human EP2 prostaglandin E2 receptor; P43116; inhibition, % at 25 µM; hit rate 0.52% among 260,000; C6 glioma cells expressing human EP2, cAMP TR-FRET; cells stimulated with saturating PGE2; AID 1422;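 active means percent inhibition above 40 after rounding to a whole number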;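 further: rat C6 glioma host cells with rolipram phosphodiesterase inhibitor present; the protocol text gives 20 µM as final concentration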
A number is an active result; - = inactive; . = not tested or not shown; + = active, no number.

SMILES	ABCG2 block	ABCB1 block	RBBP9 inh	EP2 mod	EP2 antag
Cc1cnc(NC(=O)CN2CCN(c3cccc(Cl)c3)CC2)s1	.	.	.	-	-
Oc1ccccc1C1Nc2cccc3cccc(c23)N1	-	-	-	-	-
O=C(CN1CCCC1)Nc1ccccc1C(=O)c1ccccc1	.	.	-	-	-
O=c1oc2cc(O)ccc2cc1-c1nc2c(s1)CCc1ccccc1-2	+	138	-	-	-
Cc1nn(-c2ccccc2)c(N)c1C1(O)C(=O)N(C(C)C)c2ccccc21 (configuration not stated)	-	-	-	-	-
O=c1oc2ccccc2cc1-c1nc2c(s1)CCc1ccccc1-2	-	-	-	-	-
CC(=O)CSc1nnc2c3ccccc3nc(C(C)(C)C)n12	-	-	-	61	-
Cc1cc(C)c2c(=O)n(CC(=O)N3CCC(N4CCCCC4)CC3)sc2n1	-	-	-	-	-
CC(=O)Oc1ccc2c(c1)Oc1cc(OC(C)=O)ccc1C21OC(=O)c2ccccc21	.	.	16	-	-
Cc1cc(NC(=O)c2cc3nc(-c4ccco4)cc(C(F)(F)F)n3n2)c2ccccc2n1	.	.	.	-	-
O=C(Nc1nnc(-c2ccccc2)o1)c1nc2ccccc2s1	.	.	.	-	45
c1ccc([P+](CC[P+](c2ccccc2)(c2ccccc2)c2ccccc2)(c2ccccc2)c2ccccc2)cc1	.	.	.	-	45
O=c1[nH]cnc2c1sc1nc3c(c(-c4ccc(Cl)cc4)c12)CCC3	-	-	-	61	-
CN(C1CCCCC1)S(=O)(=O)c1ccc(-n2cnnn2)cc1	-	-	-	-	-
O=C1ON=C(c2ccccc2)/C1=C/c1ccco1	-	-	-	-	96
C/C(N[O-])=C(\C)[N+]([O-])=[Co].CC(=N\[O-])/C(C)=N/[O-].O[C@@H]1[CH-]CCCC1.c1ccncc1	.	.	.	-	43
CCc1ccc(-c2cc(C(=O)N/N=C/c3ccccn3)[nH]n2)cc1	-	-	-	-	-
Cc1nn(CC(=O)N2CCCCC2C)c(=O)c2cc3sccc3n12 (configuration not stated)	.	.	.	-	.
FC(F)(F)c1ccc(N=Cc2sc(N3CCOCC3)nc2-c2ccccc2)cc1	-	-	-	-	46
O=C1/C(=C/c2ccncc2)CCc2ccccc21	.	.	-	-	-
O=C1c2ccccc2NC(c2ccc(Cl)cc2Cl)N1Cc1ccccc1 (configuration not stated)	-	-	-	61	-
CCOC(=O)c1cc2ccc(OC(=O)c3ccco3)cc2oc1=O	-	-	-	-	-
Cc1cccc(C)c1NC(=S)N(Cc1ccccc1)Cc1cccs1	-	-	-	63	-
CC(=O)Nc1ccccc1Sc1ccccc1	-	-	-	-	-
CSC1=NSC2=NC(=O)/C(=C/c3coc4ccc(O)cc4c3=O)C(=N)N12	-	+	-	-	-
SMILES	ABCG2 block	ABCB1 block	RBBP9 inh	EP2 mod	EP2 antag
CC1=NN(C(=O)c2ccncc2)C(=O)[C@@H]1N=Nc1ccc2ccccc2c1	.	.	.	-	58
COc1cccc(C(c2nnnn2CCc2ccccc2)N2CCN(C)CC2)c1OC (configuration not stated)	.	.	.	-	-
COc1ccc2c(c1)C=C(CN(CCCN1CCOCC1)Cc1cccnc1)CO2	.	.	.	-	-
CCn1c(SCC(=O)Nc2sc(C)c(C)c2C#N)nc2sc3c(c2c1=O)CCC3	.	.	.	69	-
CC(C)=CCc1c(O)c(CC=C(C)C)c2c(c1O)-c1cc(O)c(O)cc1CC2	.	.	.	.	54
CC1(C)CC(NC(=O)c2ccccc2C(=O)NC2CC(C)(C)NC(C)(C)C2)CC(C)(C)N1	-	-	-	-	-
O=C(O)C[C@H]1OCC=C2C[N+]3([O-])CC[C@@]45c6ccccc6N[C@@H]4[C@@H]1[C@@H]2C[C@H]53 (some centres not stated)	.	.	.	-	54
COc1cccc(NC(=O)c2ccc3c(c2)N(Cc2ccc(F)cc2)C(=O)C(C)(C)O3)c1	.	.	.	-	-
CN1CCc2cccc3c2C1Cc1ccc(O)c(O)c1-3 (configuration not stated)	.	.	.	-	60
FC(F)(F)c1cc(-c2ccccc2)nc(-n2cc(Cl)cn2)n1	-	-	-	-	-
COc1ccc(C(=O)CSc2nc3c(C)c(C)ccc3cc2C#N)cc1OC	.	.	.	-	50
O=C1C(=Cc2cccnc2)C(=O)c2ccccc21	.	.	.	-	42
CC1(C)C(=O)Nc2ccccc2N1C(=O)CSc1ncccn1	-	-	-	-	-
